STAT1 inh – reduces IFN-gamma driven STAT1 reporter signal; AID 920; NIH 3T3 STAT1-luciferase reporter, luminescence; 200,000 compounds, 0.35% hits; inhibition, % at 5.5 µM;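 active = inhibition above a set limit, the mean inhibition across all tested compounds plus 3 SD, cut at about 34% in these data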;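 note: 0% = IFN-gamma with DMSO and 100% = IFN-gamma with 300 µM nifuroxazide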
STAT3 act – activators of IL-6 induced STAT3 signaling | activation (% of control), % at 5.6 µM | AID 871 | 190,000 compounds, 0.91% hits | U3A cells, IL-6 STAT3-luciferase reporter, luminescence; 100% = signal with IL-6 EC80 alone;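 active = activation above the screen-wide mean of compound activation plus 3 SD, cut at about 130% in these data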;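 note: 0% = background luminescence of wells with medium and substrate only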
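Test system: Human STAT1-deficient U3A cells with stable STAT3-luciferase reporter | Also added: Interleukin-6, 33 ng/mL | Timing: Compound pre-incubation 1 h before IL-6, then 6 h stimulation at 37 °C | Technique: Luciferase reporter luminescence | Read-out: Percent of IL-6-only median luminescence | Benchmarks: IL-6-only wells as 100% reference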
MT stabilize HCS – stabilizes microtubules in HeLa cells; HeLa tubulin immunostaining HCS, 24 h; share of cells brighter than vehicle mean+2SD; 200,000 compounds, 0.83% hits; % tubulin-high responders, % at 10 µM;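 active = plate Z-score above 3 for both tubulin-high and condensed-nucleus cell shares, with cell loss under 80%, at 10 µM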;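 note: anti alpha tubulin signal scored within the nucleus-defined area of each cell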
b-catenin transl – beta-catenin nuclear translocation modulation. HeLa beta-catenin nuclear translocation, immunofluorescence imaging. nuclear translocation activity, % at 5 µM. 190,000 compounds, 0.3% hits;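 active = nuclear translocation activity above 50% at 5 µM, with a well cell count of 50 or more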;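 note: per-cell ratio of nuclear to cytoplasmic median beta-catenin stain intensity; plate controls were DMSO negative control for no effect and GSK-3 inhibitor IX positive control for full effect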
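Test system: human HeLa cells, endogenous beta-catenin. Times: 24 h compound exposure, 37°C. Measured by: beta-catenin immunofluorescence imaging with DAPI.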
STAT3 inh-1 – reduces IL-6 driven STAT3 reporter signal. U3A cells, IL-6 STAT3-luciferase reporter, luminescence; host cell line lacks STAT1. inhibition, % at 5.5 µM. 190,000 compounds, 0.89% hits. AID 862;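 active = inhibition above the mean inhibition across all screened compounds plus 3 SD, cut at about 44% in these data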;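 note: 0% = DMSO only wells and 100% = 100 µM nifuroxazide control wells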
STAT3 inh-2 – confirmation of STAT3 signaling inhibitors. U3A cells, IL-6 STAT3 luciferase reporter, luminescence; cell line lacks STAT1. shares compounds with STAT3 inh-1. inhibition, % at 5.7 µM. 1,200 compounds, 45% hits. AID 1265;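 active = inhibition above the hit cutoff computed for the primary STAT3 screen, cut at about 44% in these data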;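 note: 0% = IL-6 plus DMSO and 100% = IL-6 plus nifuroxazide control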
NFkB inh STAT3ct – NF-kappaB inhibition in STAT3 inhibitor counter-screen; shares compounds with STAT3 inh-1; HEK293T NF-kB luciferase reporter, TNF-alpha induced; inhibition, % at 5.7 µM; 1,200 compounds, 36% hits; AID 1308;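 active = inhibition above the mean of solvent-only control wells plus 3 SD, cutoff set per campaign, cut at about 13% in these data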;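 note: 0% = TNF-alpha with DMSO and 100% = TNF-alpha with MG high control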
STAT1 inh 2 – counter-screen for STAT3 inhibitors: STAT1 inhibition | shares compounds with STAT3 inh-1 | NIH 3T3 STAT1-luciferase reporter, IFN-gamma induced, luminescence | inhibition, % at 5.7 µM | 1,200 compounds, 27% hits | AID 1317;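 active = inhibition above the mean plus 3 SD of solvent-only control wells, limit set per screening run, cut at about 16% in these data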;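 note: 0% = DMSO with IFN-gamma and 100% = nifuroxazide control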
* = called active by the depositor; · = no result given. In the library only some 2.4% were active in any assay of this set; here they are far more common.

SMILES	STAT1 inh	STAT3 act	MT stabilize HCS	b-catenin transl	STAT3 inh-1	STAT3 inh-2	NFkB inh STAT3ct	STAT1 inh 2
CCOc1ccc(NC(=O)c2ccccc2OCC(=O)c2ccccc2)cc1	-6.7	91.0	2.4	·	9.5	·	·	·
N#CC1=C(SCC(=O)NCc2ccccc2)NC(=O)CC1c1ccco1 (stereo unspecified)	1.2	114.8	2.7	-2.6	-13.6	·	·	·
CC(=O)c1cn(CC(=O)Nc2ccc(C)c(C)c2)c2ccccc12	24.7	45.8	4.1	-2.2	67.0*	52.7*	19.1*	17.6*
COC(=O)CC1C(=O)NCCN1C(=O)CSc1nc2ccc([N+](=O)[O-])cc2s1 (stereo unspecified)	0.4	95.4	2.5	-0.1	13.0	·	·	·
CCCCNC(=O)c1onc(CSc2cccc3ccccc23)c1C(=O)O	10.1	112.2	2.6	-1.1	-14.1	·	·	·
c1ccc2sc(-c3ccc4c(c3)OCO4)nc2c1	4.4	41.3	4.4	-2.2	70.3*	25.2	7.1	-68.0
O=C(Cn1nc(Cc2cccnc2)c2ccccc2c1=O)NCc1ccc(F)cc1	1.0	101.5	8.8	·	6.8	·	·	·
Cc1cc2nc(N3C(=O)CNC3=S)sc2cc1C	-5.2	61.7	2.3	4.7	47.7*	10.1	-16.3	-86.9
CC(=O)Oc1ccc2ccccc2c1C(NC(=O)Cc1ccccc1)c1ccc(Cl)cc1 (stereo unspecified)	-9.7	108.9	1.9	0.1	-3.9	·	·	·
Cc1ccc(C2C(C#N)=C(N)OC3=C2C(=O)CC(C)(C)C3)s1 (stereo unspecified)	·	·	·	0.3	·	·	·	·
CCOC(=O)Cc1csc(NC(=O)c2ccc(C)cc2)n1	8.0	100.0	2.3	1.1	9.2	·	·	·
CN(c1ccc(C(=O)N2CCN(Cc3ccc4c(c3)OCO4)CC2)cc1)S(=O)(=O)c1ccccc1	7.9	59.9	2.2	0.4	48.8*	41.3	11.1	6.1
Cc1ccc(-c2ccc(/C=N/NC(N)=S)o2)cc1	·	·	·	-0.1	·	·	·	·
CCCc1ccc(-c2ccc(/C=C/C(=O)O)cc2)nc1	-24.4	19.5	1.8	-0.1	96.5*	93.9*	69.3*	-35.4
O=C(NC(=S)Nc1ccc(N2CCCCC2)c(Cl)c1)c1ccc2c(c1)OCCO2	4.3	51.6	33.3	15.7	64.2*	66.0*	21.5*	4.5
Cn1c(NCCc2ccccc2)cc(=O)n(C)c1=O	6.3	101.8	2.1	0.3	3.6	·	·	·
CCOc1ccc(C(=O)NCCc2ccccc2)cc1	4.5	53.2	2.1	·	54.9*	31.0	7.6	-48.6
CNC(=O)NC(=O)C(C)OC(=O)c1cc2c(s1)CCCCC2 (stereo unspecified)	5.4	89.8	5.9	-1.5	10.8	·	·	·
N=c1c2c(n(Cc3ccccc3)c3c1CCC3)CCC2	26.2	62.5	2.4	-3.5	48.9*	35.4	1.9	23.7*
COc1ccc(NC(=O)CSc2ncccc2C(=O)OC(C)C)cc1OC	16.8	61.1	1.6	·	50.6*	37.3	7.6	17.0*
COc1ccc(OCC(=O)Nc2cc(-c3nn(C)c(=O)c4ccccc34)ccc2OC)cc1	26.0	60.9	1.8	1.0	50.8*	47.5*	22.1*	25.3*
Cc1ccc(C(=O)Nc2cccc(C(=O)O)c2)cc1S(=O)(=O)N1CCCCC1	21.9	57.7	2.0	0.0	54.9*	12.6	14.5*	18.0*
O=C(COc1ccc(Cl)cc1)NNC(=O)CSc1nncs1	-7.0	105.7	5.3	-2.0	-5.6	·	·	·
CC(=O)c1ccc(N(C(=O)CS(=O)CC(=O)Nc2ccc(F)cc2)C(C(=O)NC2CCCCC2)c2cccs2)cc1 (stereo unspecified)	0.4	107.2	2.9	-3.6	0.8	·	·	·
O=C(Nc1ccc(F)cc1)C1=CC(=O)N2CCN=C2S1	-14.0	101.9	3.5	-3.6	0.0	·	·	·
SMILES	STAT1 inh	STAT3 act	MT stabilize HCS	b-catenin transl	STAT3 inh-1	STAT3 inh-2	NFkB inh STAT3ct	STAT1 inh 2
Cc1ccc(S(=O)(=O)CC2CSc3nc4ccccc4n32)cc1 (stereo unspecified)	33.7	31.7	1.2	1.4	87.9*	84.0*	34.3*	31.9*
CC(Sc1nncs1)C(=O)NCC(=O)Nc1ccc(F)c(F)c1F (stereo unspecified)	-6.9	96.9	5.7	-3.1	5.9	·	·	·
O=C(COC(=O)c1cc[n+]([O-])cc1)Nc1ccc(Cl)cc1[N+](=O)[O-]	-1.3	113.0	2.9	-6.0	-13.3	·	·	·
O=C1CN(C(=O)/C=C/c2ccco2)c2ccccc2N1	-7.5	110.5	5.8	-0.8	-8.7	·	·	·
O=C(Nc1ccc(SC(F)F)cc1)c1ccc2nccnc2c1	-17.4	63.2	1.3	-0.3	48.2*	42.0	-17.8	-25.6
Cc1ccc(OC(=O)c2ccc3nc(C)sc3c2)cc1	24.0	52.4	1.7	1.0	56.9*	-11.8	-26.7	-49.4
CC(C)OC(=O)c1cccnc1SCC(=O)N(C)c1ccccc1	5.9	98.6	1.4	·	6.2	·	·	·
Cc1ccc(NC(=O)c2cc(-n3cnnc3)ccc2Cl)cc1	3.9	106.4	4.0	-1.3	-5.4	·	·	·
CC(C)CNC(=O)COc1cccc(C(=O)NCc2ccccc2)c1	5.1	105.5	1.5	-1.2	-4.0	·	·	·
CC1CCC2C(=O)N(c3ccccc3OC(=O)c3ccccc3)C(=O)C2C1 (stereo unspecified)	5.0	65.5	2.5	-2.7	43.9*	45.0*	1.6	3.2
O=C1c2cccnc2C(=O)N1C1CCCCC1	11.0	104.7	9.8	·	-2.4	·	·	·
Cc1cc(C)n(-c2ccc(C(=O)Nc3cccc(S(=O)(=O)N4CCCC4)c3)cc2)n1	23.4	66.2	6.1	-2.6	44.4*	39.5	4.5	8.9
N=c1c2c(n(Cc3ccc(Cl)cc3)c3c1CCC3)CCC2	23.0	57.3	1.8	·	53.9*	43.5*	4.5	23.7*
COc1ccccc1NS(=O)(=O)c1cc(NC(=O)CCC(=O)c2cccs2)ccc1Cl	13.4	97.2	2.4	0.5	6.7	·	·	·
COc1ccc(C(=O)Nc2ccc(-c3ccc(C)o3)cc2)cc1S(=O)(=O)N1CCOCC1	-0.1	45.2	11.5	-4.8	70.2*	71.3*	28.3*	0.9
COc1ccc2c(=O)c(-c3ccc4c(c3)OCO4)coc2c1	-70.2	51.6	3.5	·	55.1*	26.0	-11.9	-104.1
Nc1nc(Cl)nc2c1ncn2[C@@H]1O[C@H](CO)[C@@H](O)[C@H]1O	13.6	99.4	3.9	·	3.0	·	·	·
Cc1ccc(NC(=O)N2CCc3ccccc32)cc1	11.2	55.8	3.4	-0.9	55.7*	19.0	-2.9	-93.0

Screening results: PubChem, several laboratories
